Data: ChEMBL document CHEMBL4177525, “Synthesis and evaluation of frentizole-based indolyl thiourea analogues as MAO/ABAD inhibitors for Alzheimer's disease treatment” (Bioorg Med Chem, 2017)
Activity calls are given as the source filed them. The rule behind the calls is not given here.

Legend:
[1] = target: T1, Amine oxidase [flavin-containing] A (Homo sapiens, UniProt P21397); test: Inhibition of human purified MAO-A expressed in insect cell membranes assessed as reduction in conversion of kynuramine to 4-hydroxyquinoline by spectrophotometric assay
T1 sequence (P21397 whole entry): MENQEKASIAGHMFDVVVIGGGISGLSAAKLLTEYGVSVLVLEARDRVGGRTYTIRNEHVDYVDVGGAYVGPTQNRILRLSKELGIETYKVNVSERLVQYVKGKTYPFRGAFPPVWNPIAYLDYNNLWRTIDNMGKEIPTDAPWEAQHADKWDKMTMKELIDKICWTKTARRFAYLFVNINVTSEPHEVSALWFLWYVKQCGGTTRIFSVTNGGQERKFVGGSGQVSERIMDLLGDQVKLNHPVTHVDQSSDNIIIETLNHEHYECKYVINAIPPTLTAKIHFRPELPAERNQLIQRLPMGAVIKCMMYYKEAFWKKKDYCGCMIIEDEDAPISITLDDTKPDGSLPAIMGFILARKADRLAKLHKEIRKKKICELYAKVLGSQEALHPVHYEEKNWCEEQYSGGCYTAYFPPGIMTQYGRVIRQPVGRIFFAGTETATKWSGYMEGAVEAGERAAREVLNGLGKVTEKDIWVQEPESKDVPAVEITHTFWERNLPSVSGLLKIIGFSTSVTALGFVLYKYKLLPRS

[2] = target: Amyloid beta-binding alcohol dehydrogenase (Homo sapiens, UniProt Q2L8D9); test: Inhibition of ABAD (unknown origin) assessed as residual activity at 100 uM using acetoacetyl-CoA in presence of NADH by spectrophotometric assay relative to control
In short: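 Recombinant ABAD at 0.5 µg/mL with NADH 250 µM and acetoacetyl-CoA 120 µM; compound at 100 µM in 1% DMSO, controls with matching DMSO. Buffer 10 mM HEPES, 0.5% gelatin, pH 7.4 at 37°C. NADH consumption read as falling absorbance at 340 nm; reported as % remaining activity ± SEM from two biological repeats, each with three technical repeats.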

[3] = target: T2, peroxidase (horseradish peroxidase) (Raphanus sativus, UniProt K7N5L9); test: Inhibition of horse radish peroxidase assessed as residual activity at 5 uM by amplex red dye based fluorescence assay; settings: horseradish peroxidase (isolated enzyme), probe Amplex Red, read-out: Activity
T2 sequence (K7N5L9 whole entry): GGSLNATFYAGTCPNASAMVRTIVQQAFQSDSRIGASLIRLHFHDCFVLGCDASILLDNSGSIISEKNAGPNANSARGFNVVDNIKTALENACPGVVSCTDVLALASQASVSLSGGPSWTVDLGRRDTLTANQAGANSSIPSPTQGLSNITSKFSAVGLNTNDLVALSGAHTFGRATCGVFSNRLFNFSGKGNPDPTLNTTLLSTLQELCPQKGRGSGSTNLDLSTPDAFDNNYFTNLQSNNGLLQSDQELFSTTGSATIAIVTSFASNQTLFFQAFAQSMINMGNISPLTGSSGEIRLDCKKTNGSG
In short: (§1)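 HRP (0.02 U/mL) given H2O2 20 µM directly as substrate plus Ampliflu Red 20 µM in 50 mM potassium phosphate pH 7.4. Compound at 50 or 5 µM, 1% DMSO; controls DMSO only. Resorufin fluorescence read at ex 535/em 595 nm, 30°C, as remaining HRP activity.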

[4] = target: T2, peroxidase (horseradish peroxidase); test: Inhibition of horse radish peroxidase assessed as residual activity at 50 uM by amplex red dye based fluorescence assay; settings: horseradish peroxidase (isolated enzyme), probe Amplex Red, read-out: Activity; in short: as §1
[5] = Solubility of the compound at 100 uM; assay type: physicochemical
In short: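 Compounds checked for solubility in assay buffer at 100 µM.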

[6] = Cytotoxicity against CHOK1 cells assessed as reduction in cell viability after 24 hrs by MTT assay; assay type: cell-based, Cricetulus griseus; settings: chinese hamster, CHO-K1 cells; read-out: LC50
In short: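 CHO-K1 cells grown as ECACC recommends, seeded 8000 per well; compounds from DMSO stocks diluted in F-12 with 10% FBS and 1% pen/strep (final DMSO at most 0.5%), exposed 24 h. Medium then replaced with 10 µM MTT for about 3 h, formazan dissolved in DMSO, absorbance read at 570 nm (650 nm reference). LC50 from control-subtracted triplicates by four-parameter regression; mean ± SEM of 3 independent runs.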

[7] = Quenching activity of the compound assessed as reduction in resorufin fluorescence; assay type: functional
In short: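 Resorufin at 1 µM and 10 µM measured for fluorescence in the presence of compound at 50 µM.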

[8] = target: T1, Amine oxidase [flavin-containing] A; test: Inhibition of human membrane bound MAO-A expressed in insect cell membranes assessed as reduction in conversion of kynuramine to 4-hydroxyquinoline by spectrophotometric assay
In short: (§2)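 Human MAO-A or MAO-B expressed in insect cell membranes, diluted 1/4000 (A) or 1/2000 (B). Kynuramine at 2×KM: 60 µM for MAO-A, 30 µM for MAO-B. Assay in 50 mM potassium phosphate pH 7.5, 30°C, 1% DMSO, absorbance at 314 nm. Inhibitor varied over 4 orders of magnitude, up to 100 µM. Linear rates from 8-10 assays fitted by 3-parameter regression with bottom fixed at zero; IC50 ± SE of estimate.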

[9] = target: T3, Amine oxidase [flavin-containing] B (Homo sapiens, UniProt P27338); test: Inhibition of human membrane bound MAO-B expressed in insect cell membranes assessed as reduction in conversion of kynuramine to 4-hydroxyquinoline by spectrophotometric assay; in short: as §2
T3 sequence (P27338 whole entry): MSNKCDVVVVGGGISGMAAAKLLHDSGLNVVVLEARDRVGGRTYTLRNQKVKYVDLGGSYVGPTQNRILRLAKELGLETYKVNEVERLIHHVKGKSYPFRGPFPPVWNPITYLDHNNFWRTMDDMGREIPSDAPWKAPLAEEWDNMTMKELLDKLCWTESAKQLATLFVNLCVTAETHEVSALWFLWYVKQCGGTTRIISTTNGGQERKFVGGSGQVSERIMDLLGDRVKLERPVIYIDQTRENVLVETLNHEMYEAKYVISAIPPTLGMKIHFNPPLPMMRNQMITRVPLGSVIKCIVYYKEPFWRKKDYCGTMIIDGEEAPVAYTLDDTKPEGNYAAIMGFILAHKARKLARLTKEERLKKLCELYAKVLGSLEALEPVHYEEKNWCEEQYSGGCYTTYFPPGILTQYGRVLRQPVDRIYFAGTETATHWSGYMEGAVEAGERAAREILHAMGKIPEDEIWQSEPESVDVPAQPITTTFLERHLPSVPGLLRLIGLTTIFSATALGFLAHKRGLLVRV

[10] = target: Peroxidase (Raphanus sativus, UniProt K7N5L9); test: Inhibition of horse radish peroxidase assessed as residual activity by amplex red dye based fluorescence assay; in short: as §1
Chain of Peroxidase (K7N5L9 whole entry): as the sequence (K7N5L9 whole entry) above

[11] = Lipophilicity of the compound assessed as capacity factor at pH 3.5 by HPLC analysis; assay type: physicochemical; settings: buffer
In short: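 Capacity factor k from gradient HPLC on reversed-phase C18 in acid polar organic mode, pH ~3.5.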

Row | Structure (SMILES) | IC50 ([1]; read-out: IC50) [µM] | Activity [2] [%] | activity at 5 µM [3] [%] | activity at 50 µM [4] [%] | solubility [5] | CC50 at 24 h [6] [µM] | Activity [7] | IC50 [1] | IC50 [8] | IC50 [9] | IC50 ([8]; read-out: IC50) [µM] | IC50 ([9]; read-out: IC50) [µM] | IC50 [10] [µM] | K [11]
1 | CC(=O)c1ccc(NC(=S)Nc2ccc3[nH]ccc3c2)cc1 | 67 | 79.2 | 66.3 | 41.8 | Soluble | 154 | inactive |  |  |  |  |  |  | 
2 | Oc1cccc(NC(=S)Nc2ccc3[nH]ccc3c2)c1 |  | 91.6 | 81.4 | 50.9 | Soluble | 977 | inactive | Not Active |  |  |  |  |  | 
3 | COc1ccc(CNC(=S)Nc2ccc3[nH]ccc3c2)cc1 |  | 88.5 | 83.5 | 54.4 | Soluble | 232 | inactive | Not Active |  |  |  |  |  | 
4 | COc1ccc2nc(NC(=O)Nc3ccccc3)sc2c1 [FRENTIZOLE] |  |  |  |  |  | 31 |  | Not Active | Not Active | Not Active |  |  |  | 
5 | OCc1ccc(NC(=S)Nc2ccc3[nH]ccc3c2)cc1 |  | 84.2 | 88.2 | 51.4 | Soluble | 1080 | inactive | Not Active |  |  |  |  |  | 
6 | COC(=O)c1cc(NC(=S)Nc2ccc3[nH]ccc3c2)ccc1O |  | 90 | 61.2 | 42.2 | Soluble | 423 | inactive | Not Active |  |  | > 100 | 31 |  | 
7 | Oc1cc(Cl)ccc1NC(=S)Nc1ccc2[nH]ccc2c1 | 39 | 76 | 58.9 | 35.9 | Soluble | 251 | inactive |  |  |  | 6.3 | 0.3 |  | 
8 | CCOC(=O)c1ccc(NC(=S)Nc2ccc3[nH]ccc3c2)cc1 | 71 | 74.6 | 65.8 | 36.6 | Soluble | 123 | inactive |  |  |  |  |  |  | 
9 | COc1ccc(NC(=S)Nc2ccc3[nH]ccc3c2)cc1OC |  | 93.8 | 61 | 41.5 | Soluble | 797 | inactive | Not Active |  |  |  |  |  | 
10 | Oc1ccc(NC(=S)Nc2ccc3[nH]ccc3c2)cc1 |  | 90.9 | 41.5 | 31 | Soluble | 848 | inactive | Not Active |  |  | > 100 | 17 | 1.01 | 
11 | O=C(c1ccccc1)c1ccc(NC(=S)Nc2ccc3[nH]ccc3c2)cc1 |  | 80.4 | 79.1 | 71.4 | Soluble | 20 | inactive | Not Active |  |  |  |  |  | 
12 | COc1ccc(NC(=S)Nc2ccc3[nH]ccc3c2)cc1 | 36 | 91.3 | 67.6 | 46.5 | Soluble | 476 | inactive |  |  |  | 36 | 37 |  | 
13 | S=C(Nc1ccc(Oc2ccccc2)cc1)Nc1ccc2[nH]ccc2c1 |  | 90.9 | 73.1 | 65.6 | Soluble | 36 | inactive | Not Active |  |  |  |  |  | 
14 | Oc1c(Cl)cc(NC(=S)Nc2ccc3[nH]ccc3c2)cc1Cl |  | 39 | 48.6 | 23.9 | Soluble | 523 | inactive | Not Active |  |  | > 100 | 17 | 1.06 | 3.975
15 | Cc1ccc(NC(=S)Nc2ccc3[nH]ccc3c2)c(O)c1 |  | 87.2 | 47.3 | 36.2 | Soluble | 370 | inactive | Not Active |  |  | 24 | 3.2 |  | 
16 | Oc1ccccc1NC(=S)Nc1ccc2[nH]ccc2c1 | 39 | 85 | 43.9 | 36.9 | Soluble | 509 | inactive |  |  |  | 14 | 4 | 0.8 | 
17 | S=C(Nc1ccc(Br)cc1)Nc1ccc2[nH]ccc2c1 | 5.9 | 83 | 82 | 52.8 | Soluble | 220 | inactive |  |  |  | 23 | 58 |  | 4.355
18 | CC(=O)Nc1ccc(NC(=S)Nc2ccc3[nH]ccc3c2)cc1 | 71 | 93 | 68.1 | 39.3 | Soluble | 1040 | inactive |  |  |  | 70 | 37 |  | 
19 | S=C(Nc1ccc2[nH]ccc2c1)Nc1cccc2cnccc12 | 24 | 96.5 | 63.3 | 47.9 | Soluble | > 400 | inactive |  |  |  | 24 | 4 |  | 
20 | Oc1ccc(CNC(=S)Nc2ccc3[nH]ccc3c2)cc1O |  | 81.5 | 38.3 | 31.2 | Soluble | 471 | inactive | Not Active |  |  |  |  | 0.8 | 
21 | S=C(Nc1ccccc1)Nc1ccc2[nH]ccc2c1 | > 30 | 85.8 | 81.4 | 46.1 | Soluble | 337 | inactive |  |  |  | 57.5 | 60 |  | 
